The values below come from ChEMBL document CHEMBL4425138, “Probing Lipophilic Adamantyl Group as the P1-Ligand for HIV-1 Protease Inhibitors: Design, Synthesis, Protein X-ray Structural Studies, and Biological Evaluation” (J Med Chem, 2016).

The test system of one experiment is Human immunodeficiency virus 1. Nature of the experiment: Antiviral activity against wild type HIV1 NL4-3 infected in human MT4 cells by p24 assay. The settings on record: Human immunodeficiency virus 1, NL4-3, MT4. The experiment is classed as functional, organism-based. The gist of the method: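 MT-4 cells (1×10^4) infected with 50 TCID50 of virus and cultured across a range of compound concentrations. IC50 from p24 assay. Run in triplicate. Values are means (±1 SD) from two independent experiments.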
Take `CC(C)CN(C[C@@H](O)[C@H](Cc1ccccc1)NC(=O)O[C@H]1CCOC1)S(=O)(=O)c1ccc(N)cc1`: the IC50 – broadly, the concentration that inhibits the measured activity by half – was determined as 17 nM.

Take `COc1ccc(S(=O)(=O)N(CC(C)C)C[C@@H](O)[C@H](CC23CC4CC(CC(C4)C2)C3)NC(=O)O[C@H]2CCOC2)cc1`: the IC50 turned out to be 460 nM.

Compound `COc1ccc(S(=O)(=O)N(CC(C)C)C[C@@H](O)[C@H](CC23CC4CC(CC(C4)C2)C3)NC(=O)O[C@H]2CO[C@H]3OCC[C@H]32)cc1` returned an IC50 of 15 nM.

Another experiment deals with Protease (Human immunodeficiency virus 1, UniProt Q9YQ12). Nature of the experiment: Inhibition of HIV1 protease using Abz-NleF*-6 as substrate preincubated for 5 to 10 mins followed by substrate addition measured after 1 hr by fluorometric assay.
Sequence of Protease (Q9YQ12 whole entry): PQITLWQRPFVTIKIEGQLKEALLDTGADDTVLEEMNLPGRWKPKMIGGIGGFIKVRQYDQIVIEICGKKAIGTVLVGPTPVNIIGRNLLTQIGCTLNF
Conditions: not given
On to `COc1ccc(S(=O)(=O)N(C[C@@H](O)[C@H](CC23CC4CC(CC(C4)C2)C3)NC(=O)O[C@H]2CO[C@H]3OCC[C@H]32)c2ccccc2)cc1`, for which the Ki – broadly, a measure of affinity in units of concentration, obtained from inhibition or displacement – stood at 1.1 nM. This counts as single-digit nanomolar.

`COc1ccc(S(=O)(=O)N(CC(C)C)C[C@@H](O)[C@H](CC23CC4CC(CC(C4)C2)C3)NC(=O)O[C@H]2CO[C@H]3OCCC[C@H]32)cc1` had a Ki of 1.9 nM.

The compound `COc1ccc(S(=O)(=O)N(CC(C)C)C[C@@H](O)[C@H](CC23CC4CC(CC(C4)C2)C3)NC(=O)O[C@H]2CCOC2)cc1` came in with a Ki of 0.54 nM. Compared with the last compound, the Ki is about 3.5-fold lower.

For the compound `COc1ccc(S(=O)(=O)N(Cc2ccccc2)C[C@@H](O)[C@H](CC23CC4CC(CC(C4)C2)C3)NC(=O)O[C@H]2CO[C@H]3OCC[C@H]32)cc1`, the Ki came out at 8.5 nM.

Take `CC(C)CN(C[C@@H](O)[C@H](CC12CC3CC(CC(C3)C1)C2)NC(=O)O[C@H]1CCOC1)S(=O)(=O)c1ccc(N)cc1`: the affinity corresponds to a Ki of 3.4 nM.

Compound `COc1ccc(S(=O)(=O)N(CC(C)C)C[C@@H](O)[C@H](CC23CC4CC(CC(C4)C2)C3)NC(=O)O[C@H]2CO[C@H]3OCC[C@H]32)cc1` registered a Ki of 0.48 nM.

Take `COc1ccc(S(=O)(=O)N(CC(C)C)C[C@@H](O)[C@H](CC23CC4CC(CC(C4)C2)C3)NC(=O)O[C@@H]2CCOC2)cc1`: affinity was put at a Ki of 2.8 nM.

Turning to `COc1ccc(S(=O)(=O)N(CC(C)C)C[C@@H](O)[C@H](CC23CC4CC(CC(C4)C2)C3)NC(=O)O[C@@H]2CO[C@@H]3OCCC[C@@H]32)cc1`, the Ki amounted to 24 nM.

In turn, `CC(C)CN(C[C@@H](O)[C@H](CC12CC3CC(CC(C3)C1)C2)NC(=O)O[C@H]1CO[C@H]2OCC[C@H]21)S(=O)(=O)c1ccc(N)cc1` had a Ki of 0.73 nM. Compared with the last compound, the Ki is about 33-fold lower.

Regarding `COc1ccc(S(=O)(=O)N(CC(C)C)C[C@@H](O)[C@H](CC23CC4CC(CC(C4)C2)C3)NC(=O)O[C@@H]2CO[C@@H]3OCC[C@@H]32)cc1`, the Ki was found to be 1 nM.

The test system of a further experiment is Human immunodeficiency virus 1. As to the kind of experiment: Antiviral activity against darunavir resistant HIV1 harboring protease L10I/I15V/K20R/L24I/V32I/M36I/M46L/L63P/A71T/V82A/L89M mutant at 20 passages infected in human MT4 cells by p24 assay. The experiment is classed as functional, organism-based. The settings on record: Human immunodeficiency virus 1, MT4. In a few lines:
(§1)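 MT-4 cells (1×10^4) infected with 50 TCID50 of virus and cultured across a range of compound concentrations. Virus was wild-type HIV-1 NL4-3 or a multidrug-resistant variant (HIV-1B, HIV-1C, or DRV-resistant P20). IC50 from p24 assay. Run in triplicate. Values are means (±1 SD) from two independent experiments.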
In the case of `CC(C)CN(C[C@@H](O)[C@H](Cc1ccccc1)NC(=O)O[C@H]1CCOC1)S(=O)(=O)c1ccc(N)cc1`, the IC50 was over 1000 nM.

In the case of `CC(C)CN(C[C@@H](O)[C@H](Cc1ccccc1)NC(=O)O[C@H]1CO[C@H]2OCC[C@H]21)S(=O)(=O)c1ccc(N)cc1`, the IC50 was 87 nM.

`COc1ccc(S(=O)(=O)N(CC(C)C)C[C@@H](O)[C@H](CC23CC4CC(CC(C4)C2)C3)NC(=O)O[C@H]2CCOC2)cc1` registered an IC50 of over 1000 nM.

In turn, `COc1ccc(S(=O)(=O)N(CC(C)C)C[C@@H](O)[C@H](CC23CC4CC(CC(C4)C2)C3)NC(=O)O[C@H]2CO[C@H]3OCC[C@H]32)cc1` showed an IC50 of over 1000 nM.

The test system of another experiment is Human immunodeficiency virus 1. Nature of the experiment: Antiviral activity against multi-drug resistant HIV1B harboring protease L10I/L33I/M36I/M46I/F53L/K55R/I62V/L63P/A71V/G73S/V82A/L90M/I93L mutant infected in human MT4 cells by p24 assay. The settings on record: Human immunodeficiency virus 1, B. In kind it is functional, organism-based. In a few lines:
as §1
As for `CC(C)CN(C[C@@H](O)[C@H](Cc1ccccc1)NC(=O)O[C@H]1CCOC1)S(=O)(=O)c1ccc(N)cc1`, the IC50 is 860 nM. That is a sub-micromolar value.

For the compound `CC(C)CN(C[C@@H](O)[C@H](Cc1ccccc1)NC(=O)O[C@H]1CO[C@H]2OCC[C@H]21)S(=O)(=O)c1ccc(N)cc1`, it took 43 nM to reach half-maximal inhibition (IC50).

Take `COc1ccc(S(=O)(=O)N(CC(C)C)C[C@@H](O)[C@H](CC23CC4CC(CC(C4)C2)C3)NC(=O)O[C@H]2CCOC2)cc1`: the IC50 is over 1000 nM.

With `COc1ccc(S(=O)(=O)N(CC(C)C)C[C@@H](O)[C@H](CC23CC4CC(CC(C4)C2)C3)NC(=O)O[C@H]2CO[C@H]3OCC[C@H]32)cc1`, the IC50 was over 1000 nM.

The test system of another experiment is Human immunodeficiency virus. Nature of the experiment: Antiviral activity against HIV1 […] infected in human MT2 cells by MTT assay. In kind it is functional, organism-based. The settings on record: Human immunodeficiency virus 1, MT2. In a few lines:
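MT-2 human T-lymphoid cells infected with 100 TCID50 of HIV-1 LAI and cultured with each inhibitor. IC50 read by MTT assay. Run in triplicate. Values are means (±1 SD) from two independent experiments.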
On the technique in general: Tetrazolium assays rely on reduction of a dye to a coloured formazan, in cell work by metabolically active cells.
For the compound `COc1ccc(S(=O)(=O)N(CC(C)C)C[C@@H](O)[C@H](CC23CC4CC(CC(C4)C2)C3)NC(=O)O[C@H]2CO[C@H]3OCCC[C@H]32)cc1`, half-maximal inhibition (IC50) required 460 nM.

Compound `COc1ccc(S(=O)(=O)N(CC(C)C)C[C@@H](O)[C@H](CC23CC4CC(CC(C4)C2)C3)NC(=O)O[C@H]2CCOC2)cc1` yielded an IC50 of 39 nM. This IC50 is about 12-fold lower than that of the compound before.

In turn, `COc1ccc(S(=O)(=O)N(Cc2ccccc2)C[C@@H](O)[C@H](CC23CC4CC(CC(C4)C2)C3)NC(=O)O[C@H]2CO[C@H]3OCC[C@H]32)cc1` showed an IC50 of 310 nM. This IC50 is about 7.9-fold higher than that of the compound before.

Compound `CC(C)CN(C[C@@H](O)[C@H](CC12CC3CC(CC(C3)C1)C2)NC(=O)O[C@H]1CCOC1)S(=O)(=O)c1ccc(N)cc1` had an IC50 of 580 nM.

Compound `COc1ccc(S(=O)(=O)N(CC(C)C)C[C@@H](O)[C@H](CC23CC4CC(CC(C4)C2)C3)NC(=O)O[C@H]2CO[C@H]3OCC[C@H]32)cc1` yielded an IC50 of 32 nM.

Regarding `COc1ccc(S(=O)(=O)N(CC(C)C)C[C@@H](O)[C@H](CC23CC4CC(CC(C4)C2)C3)NC(=O)O[C@@H]2CO[C@@H]3OCCC[C@@H]32)cc1`, the 50% inhibitory concentration (IC50) was over 1000 nM.

With `CC(C)CN(C[C@@H](O)[C@H](CC12CC3CC(CC(C3)C1)C2)NC(=O)O[C@H]1CO[C@H]2OCC[C@H]21)S(=O)(=O)c1ccc(N)cc1`, half-maximal inhibition (IC50) was put at 60 nM.

Another experiment has as its system Human immunodeficiency virus 1. Nature of the experiment: Antiviral activity against multi-drug resistant HIV1C harboring protease L10I/I15V/K20R/L24I/M36I/M46L/I54V/I62V/L63P/K70Q/V82A/L89M mutant infected in human MT4 cells by p24 assay. In kind it is functional, organism-based. Particulars: Human immunodeficiency virus 1, C. The gist of the method:
as §1
Compound `CC(C)CN(C[C@@H](O)[C@H](Cc1ccccc1)NC(=O)O[C@H]1CCOC1)S(=O)(=O)c1ccc(N)cc1` came in with an IC50 of 430 nM.

The compound `CC(C)CN(C[C@@H](O)[C@H](Cc1ccccc1)NC(=O)O[C@H]1CO[C@H]2OCC[C@H]21)S(=O)(=O)c1ccc(N)cc1` yielded an IC50 of 30 nM.

Consider `COc1ccc(S(=O)(=O)N(CC(C)C)C[C@@H](O)[C@H](CC23CC4CC(CC(C4)C2)C3)NC(=O)O[C@H]2CCOC2)cc1`, for which the IC50 is over 1000 nM.

In turn, `COc1ccc(S(=O)(=O)N(CC(C)C)C[C@@H](O)[C@H](CC23CC4CC(CC(C4)C2)C3)NC(=O)O[C@H]2CO[C@H]3OCC[C@H]32)cc1` registered an IC50 of 360 nM.
